The source of these data is ChEMBL document CHEMBL1148492, “Synthesis and structure-activity relationship study of potent cytotoxic analogues of the marine alkaloid Lamellarin D” (2006).

Molecules are shown by their SMILES. Active and inactive are the calls of the source. The calls are words filed in the database; no cut-off is given here.

The subject of assay [1] is MDA-MB-231. Nature of the assay: Antiproliferative activity against human MDA-MB-231 cell line after 72 hrs by SRB assay. The format is functional. Particulars: MDA-MB-231, 72 h. In short, it runs like this: (§1)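 Cells seeded at 5×10³/well in RPMI and allowed to attach in drug-free medium for 18 h. Compounds were added in DMSO/H2O (3:7) and exposure was continuous for 72 h. Cells were then fixed with cold 50% TCA for 60 min at 4°C, stained with 0.4% SRB in 1% acetic acid for 10 min at room temperature, solubilized in Tris, and OD was read at 490 nm. GI50 was derived from 100×[(T−T0)/(C−T0)]=50.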
For orientation: The SRB assay estimates cell density from bound dye.

In assay [2] the test system is A549. The assay is described as follows: Antiproliferative activity against human A549 cell line after 72 hrs by SRB assay. The assay is classed as functional. Particulars: A549, 72 h. In short, it runs like this: as §1
Assay [3] has as its system HT-29. Nature of the assay: Antiproliferative activity against human HT29 cell line after 72 hrs by SRB assay at 10 ug/mL. The format is functional, cell-based.
Assay [4] relates to MDA-MB-231. The assay is described as follows: Antiproliferative activity against human MDA-MB-231 cell line after 72 hrs by SRB assay at 10 ug/mL. The format is functional, cell-based.
The subject of assay [5] is A549. The assay is described as follows: Antiproliferative activity against human A549 cell line after 72 hrs by SRB assay at 10 ug/mL. The assay is classed as functional, cell-based.
In assay [6] the test system is HT-29. The assay is described as follows: Antiproliferative activity against human HT29 cell line after 72 hrs by SRB assay. The format is functional. To be noted: HT-29, 72 h. A digest of the protocol:
as §1

By GI50 is commonly meant the concentration giving 50% growth inhibition. `COC(=O)c1c(-c2ccc(O)c(OC)c2)c(-c2ccc(O)c(OC)c2)c2n1CCc1cc(O)c(OC)cc1-2`: the 50% growth inhibitory concentration (GI50) in the assay on MDA-MB-231 [1] was 8.5 µM; with A549 [2], 14.3 µM. For the same compound, the result in the assay on HT-29 [3] was inactive.
On the same counts, the results for `COC(=O)c1c(-c2ccc(OC)c(OC)c2)c(-c2ccc(OC)c(OC)c2)c2n1CCc1cc(O)c(OC)cc1-2` are 7.7 µM, 11.2 µM and “inactive”.
`COC(=O)c1cc(-c2cc(OC)c(OC)c(OC)c2)c2c3cc(OC)c(O)cc3ccn12`: the result in the assay with HT-29 [3], with MDA-MB-231 [4] and with A549 [5] was inactive.
In the case of `COC(=O)c1cc(-c2ccc(O)c(OC)c2)c2n1CCc1cc(OC(C)C)c(OC)cc1-2`, the 50% growth inhibitory concentration (GI50) is 18.1 µM with HT-29 [6], 19 µM in the assay with MDA-MB-231 [1] and 20.3 µM with A549 [2].
In turn, `COC(=O)c1cc(-c2cc(OC)ccc2OC)c2n1CCc1cc(O)c(OC)cc1-2` came in with a GI50 with MDA-MB-231 [1] of 12.7 µM. In addition, the result with HT-29 [3] and with A549 [5] was inactive.
Consider `COC(=O)c1cc(-c2ccc(N(C)C)cc2)c2n1CCc1cc(OC(C)C)c(OC)cc1-2`, for which the result in the assay with HT-29 [3], with MDA-MB-231 [4] and in the assay with A549 [5] was inactive.
As to `COC(=O)c1c(-c2ccc(O)c(OC)c2)c(-c2ccc(O)c(OC)c2)c2n1CCc1cc(OC(C)C)c(OC)cc1-2`, the figures for the concentration for 50% growth inhibition (GI50) in the assay with HT-29 [6], in the assay with MDA-MB-231 [1] and with A549 [2] were 6.9 µM, 7.1 µM and 14.7 µM, respectively.
The matching figures for `COC(=O)c1c(-c2cc(O)c(O)cc2O)c(-c2cc(OC)ccc2OC)c2n1CCc1cc(O)c(OC)cc1-2`: 8.4 µM, 10.5 µM and 13.7 µM.
The matching figures for `COC(=O)c1c(-c2cccc(O)c2)c(-c2cccc(O)c2)c2c3cc(OC)c(O)cc3ccn12`: 18.4 µM, 7.2 µM and 6.3 µM.
In the case of `COC(=O)c1c(-c2ccc(OC)c(OC)c2)c(-c2ccc(OC)c(OC)c2)c2c3cc(OC)c(O)cc3ccn12`, the outcome in the assay with HT-29 [3], with MDA-MB-231 [4] and in the assay with A549 [5] was inactive.
With `COC(=O)c1cc(-c2cc(OC)ccc2OC)c2c3cc(OC)c(O)cc3ccn12`, the concentration for 50% growth inhibition (GI50) in the assay with MDA-MB-231 [1] turned out to be 19.9 µM; in the assay with A549 [2] it was 13.3 µM. Moreover, in the assay with HT-29 [3], the result was inactive.
With `COC(=O)c1c(-c2cccs2)c(-c2cccs2)c2c3cc(OC)c(OC(C)C)cc3ccn12`, the outcome in the assay on HT-29 [3], with MDA-MB-231 [4] and in the assay with A549 [5] was inactive.
Regarding `COC(=O)c1c(-c2cccc([N+](=O)[O-])c2)c(-c2cccc([N+](=O)[O-])c2)c2c3cc(OC)c(O)cc3ccn12`, the GI50 turned out to be 8.9 µM in the assay on HT-29 [6] and 18.3 µM in the assay on MDA-MB-231 [1]. In addition, in the assay on A549 [5], the result was inactive.
As for `COC(=O)c1c(-c2cc(OC)c(O)cc2O)c(-c2ccc(O)c(OC)c2)c2c3cc(OC)c(O)cc3ccn12`, the 50% growth inhibitory concentration (GI50) with HT-29 [6] is 7.9 µM; with MDA-MB-231 [1] it was 0.71 µM; in the assay on A549 [2], 0.45 µM.
With `COC(=O)c1cc(-c2cc(OC)c(OC)c(OC)c2)c2n1CCc1cc(OC(C)C)c(OC)cc1-2`, the result in the assay with HT-29 [3], in the assay with MDA-MB-231 [4] and with A549 [5] was inactive.
Turning to `COC(=O)c1cc(-c2ccc(OC(C)C)c(OC)c2)c2n1CCc1cc(OC(C)C)c(OC)cc1-2`, the outcome with HT-29 [3], with MDA-MB-231 [4] and in the assay on A549 [5] was inactive.
Take `COC(=O)c1cc(-c2ccc(N(C)C)cc2)c2n1CCc1cc(O)c(OC)cc1-2`: the outcome in the assay on HT-29 [3], in the assay on MDA-MB-231 [4] and in the assay with A549 [5] was inactive.
For the compound `COC(=O)c1c(-c2cccs2)c(-c2cccs2)c2c3cc(OC)c(O)cc3ccn12`, the values for the GI50 in the assay with MDA-MB-231 [1] and in the assay on A549 [2] were 19.7 µM and 20.4 µM, respectively. In addition, in the assay with HT-29 [3], the result was inactive.
For `COC(=O)c1c(-c2ccc(O)cc2)c(-c2ccc(O)cc2)c2c3cc(OC)c(O)cc3ccn12`, the GI50 in the assay on HT-29 [6] stood at 9.8 µM; in the assay with MDA-MB-231 [1], 4.1 µM; with A549 [2], 3.5 µM.
As for `COC(=O)c1c(-c2ccc(O)cc2)c(-c2ccc(O)cc2)c2n1CCc1cc(O)c(OC)cc1-2`, the outcome in the assay with HT-29 [3], with MDA-MB-231 [4] and with A549 [5] was inactive.
Take `COC(=O)c1c(-c2cc(OC)c(O)cc2O)c(-c2ccc(O)c(OC)c2)c2n1CCc1cc(O)c(OC)cc1-2`: the GI50 in the assay with HT-29 [6] was found to be 17.1 µM; in the assay with MDA-MB-231 [1], 3.1 µM; in the assay with A549 [2], 5 µM.
Take `COC(=O)c1c(-c2cc(OC)c(O)cc2OC)c(-c2ccc(O)c(OC)c2)c2c3cc(OC)c(O)cc3ccn12`: the result with HT-29 [3], in the assay with MDA-MB-231 [4] and in the assay on A549 [5] was inactive.
For the compound `COC(=O)c1c(-c2ccc(OC(F)(F)F)cc2)c(-c2ccc(OC(F)(F)F)cc2)c2c3cc(OC)c(O)cc3ccn12`, the outcome with HT-29 [3], in the assay with MDA-MB-231 [4] and in the assay on A549 [5] was inactive.
Consider `COC(=O)c1c(-c2ccc(OC)c(OC)c2)c(-c2ccc(OC)c(OC)c2)c2n1CCc1cc(OC(C)C)c(OC)cc1-2`, for which the figures for the 50% growth inhibitory concentration (GI50) with HT-29 [6], in the assay on MDA-MB-231 [1] and in the assay with A549 [2] were 1 µM, 0.98 µM and 0.81 µM, respectively.
Take `COC(=O)c1c(-c2cc(OC)c(OC(C)C)cc2OC(C)C)c(-c2ccc(OC(C)C)c(OC)c2)c2n1CCc1cc(OC(C)C)c(OC)cc1-2`: the result with HT-29 [3], with MDA-MB-231 [4] and with A549 [5] was inactive.
For the compound `COC(=O)c1cc(-c2ccc(O)c(OC)c2)c2n1CCc1cc(O)c(OC)cc1-2`, the GI50 in the assay on HT-29 [6] was 18 µM; in the assay on MDA-MB-231 [1] it was 22.3 µM; with A549 [2], 14.2 µM.
Consider `COC(=O)c1c(-c2ccc(OC)cc2)c(-c2ccc(OC)cc2)c2c3cc(OC)c(O)cc3ccn12`, for which the concentration for 50% growth inhibition (GI50) in the assay on HT-29 [6] was found to be 9.7 µM; in the assay on MDA-MB-231 [1], 9.9 µM. Moreover, the outcome in the assay with A549 [5] was inactive.
As for `COC(=O)c1c(-c2ccc(O)cc2)c(-c2ccc(O)c(OC)c2)c2c3cc(OC)c(O)cc3ccn12`, the results for the concentration for 50% growth inhibition (GI50) in the assay with HT-29 [6], in the assay with MDA-MB-231 [1] and with A549 [2] were 10.1 µM, 15 µM and 9.8 µM, respectively.
As to `COC(=O)c1c(-c2ccc(O)cc2O)c(-c2cccc(O)c2)c2n1CCc1cc(O)c(OC)cc1-2`, the result with HT-29 [3], with MDA-MB-231 [4] and in the assay with A549 [5] was inactive.
For `COC(=O)c1c(-c2ccc(OC)cc2)c(-c2ccc(OC)cc2)c2n1CCc1cc(O)c(OC)cc1-2`, the GI50 with HT-29 [6] came out at 10.3 µM; in the assay with MDA-MB-231 [1] it was 14.4 µM; in the assay on A549 [2], 9.2 µM.
`COC(=O)c1c(-c2ccc(N(C)C)cc2)c(-c2ccc(N(C)C)cc2)c2n1CCc1cc(O)c(OC)cc1-2` showed a GI50 in the assay with MDA-MB-231 [1] of 13.7 µM. Besides, the outcome in the assay with HT-29 [3] and in the assay on A549 [5] was inactive.
With `COC(=O)c1c(-c2ccc(O)cc2O)c(-c2cccc(O)c2)c2c3cc(OC)c(O)cc3ccn12`, the results for the GI50 in the assay on MDA-MB-231 [1] and in the assay with A549 [2] were 10.6 µM and 20.8 µM, respectively. Further, in the assay with HT-29 [3], the result was inactive.
As for `COC(=O)c1c(-c2ccc(OC)c(OC)c2)c(-c2ccc(O)c(OC)c2)c2c3cc(OC)c(O)cc3ccn12`, the outcome in the assay on HT-29 [3], in the assay with MDA-MB-231 [4] and with A549 [5] was inactive.
`COc1cc(-c2c3c4cc(OC)c(O)cc4oc(=O)c3n3ccc4cc(O)c(OC)cc4c23)ccc1O` [LAMELLARIN D]: the GI50 with HT-29 [6] amounted to 5.1 µM; with MDA-MB-231 [1] it was 0.25 µM; with A549 [2], 0.2 µM.
Regarding `COC(=O)c1c(-c2cccc([N+](=O)[O-])c2)c(-c2cccc([N+](=O)[O-])c2)c2n1CCc1cc(O)c(OC)cc1-2`, the GI50 with HT-29 [6] was found to be 11.3 µM; in the assay on MDA-MB-231 [1] it was 10.1 µM; in the assay on A549 [2], 18 µM.
As for `COC(=O)c1c(-c2ccc(OC(F)(F)F)cc2)c(-c2ccc(OC(F)(F)F)cc2)c2n1CCc1cc(O)c(OC)cc1-2`, the result in the assay with HT-29 [3], in the assay on MDA-MB-231 [4] and with A549 [5] was inactive.
On to `COC(=O)c1c(-c2cc(OC)c(OC)c(OC)c2)c(-c2cc(OC)c(OC)c(OC)c2)c2c3cc(OC)c(O)cc3ccn12`, for which the outcome in the assay with HT-29 [3], with MDA-MB-231 [4] and in the assay on A549 [5] was inactive.
Consider `COC(=O)c1cc(-c2cccs2)c2c3cc(OC)c(O)cc3ccn12`, for which the concentration for 50% growth inhibition (GI50) in the assay on MDA-MB-231 [1] is 26.3 µM. Besides, the outcome with HT-29 [3] and with A549 [5] was inactive.
For `COC(=O)c1c(-c2cc(OC)c(O)cc2OC)c(-c2ccc(O)c(OC)c2)c2n1CCc1cc(O)c(OC)cc1-2`, the 50% growth inhibitory concentration (GI50) in the assay with MDA-MB-231 [1] is 7.6 µM; in the assay with A549 [2] it was 8.9 µM. Also, the result in the assay with HT-29 [3] was inactive.
As to `COC(=O)c1c(-c2cc(O)c(O)cc2O)c(-c2cc(OC)ccc2OC)c2c3cc(OC)c(O)cc3ccn12`, the GI50 worked out at 7.1 µM in the assay with HT-29 [6], 3.2 µM with MDA-MB-231 [1] and 4.7 µM with A549 [2].
The matching figures for `COC(=O)c1cc(-c2ccc(O)c(OC)c2)c2c3cc(OC)c(O)cc3ccn12`: 23.9 µM, 11.2 µM and 10.9 µM.
`COC(=O)c1c(-c2ccc(OC)c(OC)c2O)c(-c2cccc(O)c2)c2n1CCc1cc(O)c(OC)cc1-2`: the 50% growth inhibitory concentration (GI50) in the assay with MDA-MB-231 [1] amounted to 15.7 µM; in the assay on A549 [2], 14.7 µM. Further, in the assay on HT-29 [3], the outcome was inactive.
Regarding `COC(=O)c1c(-c2ccc(O)c(OC)c2)c(-c2ccc(O)c(OC)c2)c2c3cc(OC)c(O)cc3ccn12`, the results for the GI50 with HT-29 [6], in the assay on MDA-MB-231 [1] and in the assay with A549 [2] were 8.1 µM, 7.5 µM and 7.1 µM, respectively.
